Assay results from different studies.
Compare with care: the assays were run in different laboratories.
Target: Aurora kinase B (AURKB, Homo sapiens, UniProt Q96GD4)

SMILES | effect on | method | tested at | remaining binding [%]
CN(c1ccnc(CNc2nc(Nc3ccc4c(c3)CC(=O)N4)ncc2C(F)(F)F)n1)S(C)(=O)=O | cell-free assay | competition with immobilised ligand | 1 µM | 9.9
F[C@@H]1CCN(c2nccc(-c3cnn4ncccc34)n2)C1 | binding | – | 1 µM | 100
COc1cc(C(=O)N2CCC(N3CCN(C)CC3)CC2)ccc1Nc1ncc2c(n1)N(C)c1ccccc1C(=O)N2C | binding | competition with immobilised ligand | 10 µM | 38
O=C(NCc1ncc(C(F)(F)F)cc1Cl)c1ccc2c(c1)C1(CCS(=O)(=O)CC1)[C@@H](C1CC1)N2S(=O)(=O)c1ccc(F)cc1 | cell-free assay | competition with immobilised ligand | 1 µM | 66
COc1ccnn2ncc(-c3ccnc(N(C)C)n3)c12 | binding | – | 1 µM | 100
O=C(NCC1CCOCC1)c1n[nH]cc1NC(=O)c1c(F)cccc1F | binding | competition with immobilised ligand | 1 µM | 78
C=CC(=O)N1CCC(C(=O)NCC(=O)N2CCN(c3nc(-c4cnc(N)nc4C(F)F)nc(N4CCOCC4)n3)CC2)CC1 | binding | competition with immobilised ligand | 1 µM | 56
CN([C@@H]1CCc2c(CC(=O)O)c3ccccc3n2C1)S(=O)(=O)c1ccc(F)cc1 | cell-free assay | competition with immobilised ligand | 1 µM | 91
N#Cc1ccccc1CSc1nnc2c(n1)[nH]c1ccccc12 | binding | competition with immobilised ligand | 10 µM | 100
COc1ccc2c(O[C@@H]3C[C@H]4C(=O)N[C@]5(C(=O)O)CC5/C=C\CCCCC[C@H](NC(=O)OC5CCCC5)C(=O)N4C3)cc(-c3csc(NC(=O)C(C)C)n3)nc2c1C (some centres unmarked) | cell-free assay | competition with immobilised ligand | 1 µM | 91
CN(CCCC(F)(F)F)c1nccc(-c2cnn3ncccc23)n1 | binding | – | 1 µM | 98
Cc1c(C(=O)O)cc(-c2ccc(C3CCNCC3)cc2)c2ccc(-c3ccc(C(F)(F)F)cc3)cc12 | cell-free assay | competition with immobilised ligand | 1 µM | 100
FC(F)(F)Oc1cccc(-c2cnc3ccc(-c4ccncc4)nn23)c1 | cell-free assay | competition with immobilised ligand | 5 µM | 73
O=C1CCc2cc(Nc3cc(OC4CCOCC4)c([N+](=O)[O-])cc3Cl)ccc2N1 | cell-free assay | competition with immobilised ligand | 1 µM | 86
O=C(c1ccc(Nc2ncc(Cl)c(-c3cc4ccccc4s3)n2)cc1)N1CCC(N2CCCC2)CC1 | binding | competition with immobilised ligand | 1 µM | 17
N[C@@H]1CCN(c2nccc(-c3cnn4ncccc34)n2)C1 | binding | – | 1 µM | 99
COc1cnc(Nc2cccc(S(N)(=O)=O)c2)nc1N1CCN(c2ccccc2)C(=O)C1 | binding | competition with immobilised ligand | 1 µM | 63
CCN1CCN(Cc2ccc(C(=O)Nc3ccc(C)c(Oc4ccc5c(c4)CC(=O)N5)c3)cc2C(F)(F)F)CC1 | binding | competition with immobilised ligand | 1 µM | 100
C[C@H]1CCN(c2nccc(-c3cnn4ncccc34)n2)C1 | binding | – | 1 µM | 70
O=C(NCCCN1CCOCC1)c1ccc(Nc2ncc(Cl)c(-c3ccc(Cl)s3)n2)cc1 | binding | competition with immobilised ligand | 1 µM | 15
C[C@@H]1CN(c2ccc3ncc(-c4ccc5[nH]nc(C6CC6)c5c4)n3n2)C[C@H](C)O1 | binding | competition with immobilised ligand | 50 nM | 100
CC(C)(C)c1ccc(-c2nc(CBr)nn2-c2cccc(O)c2)cc1 | cell-free assay | competition with immobilised ligand | 10 µM | 69
Cc1cnc(Nc2ccc(C(=O)N3CCC(N4CCCC4)CC3)cc2)nc1-c1cc2ccccc2s1 | binding | competition with immobilised ligand | 1 µM | 6.8
